# Assay results reported in ChEMBL document CHEMBL1148286.
# How the values were obtained:
# [1] = molecular target: Transthyretin (Homo sapiens) (UniProt P02766); assay: Transthyretin (TTR) amyloidogenesis inhibition activity by employing an acid-mediated (pH 4.4) WTTTR amyloid fibril formation assay, at 7.2 uM conc.; assay type: functional
# In short: (§1)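 WT TTR (3.6 µM tetramer) in 10 mM phosphate, 100 mM KCl, 1 mM EDTA pH 7.6, preincubated 30 min at 25 °C with compound from DMSO stock. Acidified to pH 4.4 with acetate buffer, then held 72 h at 37 °C without agitation. Turbidity read at 350 and 400 nm after vortexing. Expressed as % of the no-inhibitor control; triplicate.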
# [2] = molecular target: Transthyretin (Homo sapiens) (UniProt P02766); assay: Transthyretin (TTR) amyloidogenesis inhibition activity by employing an acid-mediated (pH 4.4) WTTTR amyloid fibril formation assay, at 3.6 uM conc.; assay type: functional; in short: as §1
# [3] = molecular target: Transthyretin (Homo sapiens) (UniProt P02766); assay: Ability to bind TTR selectively over all other proteins in human blood plasma (equiv bound); None observed; assay type: cell-free
# In short: (§2)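 Human blood plasma (1.0 mL) incubated with compound from 1.44 mM DMSO stock (final 10.8 µM) at 37 °C for 24 h with rocking. Pre-cleared with quenched sepharose, then TTR captured on anti-TTR antibody sepharose at 4 °C, washed with TSA/0.05% saponin and TSA. Eluted with 100 mM triethylamine pH 11.5. Ligand:TTR stoichiometry measured by reverse-phase HPLC (maximum 2 per tetramer).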
# [4] = molecular target: Transthyretin (Homo sapiens) (UniProt P02766); assay: Ability to bind TTR selectively over all other proteins in human blood plasma (equiv bound); assay type: cell-free; in short: as §2
# [5] = molecular target: Transthyretin (Homo sapiens) (UniProt P02766); assay: The second dissociation constant for binding to WT TTR determined by isothermal titration calorimetry (25 C, pH 8.0)
# [6] = molecular target: Transthyretin (Homo sapiens) (UniProt P02766); assay: The first dissociation constant for binding to WT TTR determined by isothermal titration calorimetry (25 C, pH 8.0)
SMILES,Fibril formation [1],Fibril formation [2],Plasma selectivity [4],further results
Oc1ccc(-c2cc(F)cc(F)c2)cc1,16.4%,,,
Fc1ccc(-c2ccccc2)cc1,100%,,,
OCc1ccccc1-c1cc(Cl)cc(Cl)c1,7.7%,33.6%,,Plasma selectivity [3]: None observed
Oc1ccc(-c2ccccc2F)cc1,19.6%,,,
Oc1cccc(-c2cc(F)cc(F)c2)c1,10.2%,40.9%,0.18,
O=C(O)c1ccccc1-c1cc(Cl)cc(Cl)c1,45.4%,,,
Oc1cccc(-c2ccccc2F)c1,19.5%,,,
O=C(O)c1cccc(-c2ccc(F)cc2)c1,15.7%,,,
O=Cc1cccc(-c2ccccc2)c1,35.4%,,,
O=C(O)c1cccc(-c2c(F)cccc2F)c1,6.7%,35.1%,0.29,
O=C(O)c1cc(-c2ccc(Cl)cc2Cl)ccc1O,3.6%,29.9%,0.27,
COC(=O)c1cc(-c2ccc(F)cc2F)ccc1O,38.5%,,,
OCc1ccccc1-c1ccccc1,81%,,,
COc1ccc(-c2ccc(F)cc2F)cc1C(=O)O,69.9%,,,
Fc1cc(F)cc(-c2ccccc2)c1,100%,,,
O=C(O)c1cccc(-c2ccccc2F)c1,9.8%,39.4%,None observed,
O=C(O)c1ccc(-c2cc(F)c(O)c(F)c2)cc1,3.4%,31.7%,0.07,
O=C(O)c1cccc(-c2cc(F)cc(F)c2)c1,5.6%,35.7%,0.23,
OCc1cccc(-c2ccccc2)c1,85.5%,,,
O=C(O)c1cccc(-c2cc(Cl)c(O)c(Cl)c2)c1,4.4%,25.5%,0.12,
Fc1ccc(-c2ccccc2)c(F)c1,100%,,,
O=Cc1ccc(-c2ccccc2)cc1,93.5%,,,
Oc1ccc(-c2ccc(F)cc2)cc1,53.1%,,,
O=C(O)c1ccc(-c2cc(F)cc(F)c2)cc1,3.7%,35.7%,1.27,Kd2 [5]: 1100 nM; Kd1 [6]: 9 nM
O=C(O)c1cccc(-c2cc(Cl)cc(Cl)c2)c1,3%,32.7%,0.8,
Oc1cccc(-c2ccccc2)c1,61.2%,,,
Fc1ccccc1-c1ccccc1,99.4%,,,
OCc1ccc(-c2ccccc2)cc1,100%,,,

SMILES,Fibril formation [1],Fibril formation [2],Plasma selectivity [4],further results
O=C(O)c1ccc(-c2ccc(F)cc2)cc1,13.3%,,,
O=C(O)c1ccc(-c2c(F)cccc2F)cc1,4.5%,28.5%,,Kd2 [5]: 1300 nM
O=Cc1ccc(-c2cc(Cl)cc(Cl)c2)cc1,25.4%,,,
O=C(O)c1cc(-c2cc(F)cc(F)c2)ccc1O,1%,35.5%,None observed,
OCc1ccc(-c2cc(Cl)cc(Cl)c2)cc1,5.9%,38.9%,0.54,
O=C(O)c1cccc(-c2cc(F)c(O)c(F)c2)c1,3.5%,38.5%,None observed,
O=Cc1cccc(-c2cc(Cl)cc(Cl)c2)c1,4.4%,30.6%,1.3,
O=C(O)c1ccc(-c2cc(Cl)c(O)c(Cl)c2)cc1,3.8%,25.8%,0.26,
O=C(O)c1ccc(-c2cc(Cl)cc(Cl)c2)cc1,4.9%,41.2%,1.56,
O=Cc1ccccc1-c1cc(Cl)cc(Cl)c1,7.1%,34.5%,1.96,
O=Cc1cccc(-c2cc(F)cc(F)c2)c1,64.3%,,,
O=C(O)c1ccc(-c2ccccc2F)cc1,4.8%,32.4%,0.08,
Oc1ccc(-c2ccc(F)cc2F)cc1,32.4%,,,
O=C(O)c1cc(-c2ccc(F)cc2F)ccc1O,3.4%,37%,,
Oc1cccc(-c2ccc(F)cc2F)c1,31.5%,,,
OCc1cccc(-c2cc(Cl)cc(Cl)c2)c1,3.3%,30%,0.89,
O=C(O)c1cccc(-c2ccccc2)c1,30.8%,,,
Oc1cccc(-c2ccc(F)cc2)c1,46.3%,,,
Clc1cc(Cl)cc(-c2ccccc2)c1,52.2%,,,
O=Cc1ccc(-c2cc(F)cc(F)c2)cc1,69.6%,,,
O=C(O)c1cc(-c2ccc(F)cc2)ccc1O,2.6%,38.7%,0.09,
O=C(O)c1ccc(-c2ccccc2)cc1,14.3%,51.5%,0.08,
O=C(O)c1cc(-c2ccccc2)ccc1O,15.4%,47.4%,,Plasma selectivity [3]: None observed
O=C(O)c1cc(-c2ccccc2F)ccc1O,2.5%,38.7%,0.07,
O=C(O)c1ccc(-c2ccc(F)cc2F)cc1,2.6%,32.6%,0.2,
O=Cc1ccccc1-c1ccccc1,72.5%,,,
O=C(O)c1cccc(-c2ccc(F)cc2F)c1,9.1%,39.4%,,Plasma selectivity [3]: None observed
